Experimental data: paper PMC9605878 (Cell Chemical Biology, 2022)
Converted amounts (≈) assume the structure as drawn. Like-named read-outs stand apart in the source and are kept apart here.

What was measured:
S. aureus strain RN6390B = test: S. aureus MIC, broth microdilution; type: cell-based, Staphylococcus aureus
Procedure, shortened: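 Broth microdilution MIC in Müller–Hinton broth at 37°C; S. aureus also tested in MHB containing 10% FBS.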

S. aureus membranes [1] = test: Membrane dipole potential; type: binding, Staphylococcus aureus; settings: for change in membrane dipole potential: fixed concentration 40 μM, fluorescence ratio R(460/520)
Procedure, shortened: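 Isolated S. aureus membranes labelled with the dipole-potential probe di-8-ANEPPS. Dipole potential change followed as fluorescence ratio R(460/520), at a fixed 40 μM per compound. Kd obtained from binding curves versus compound concentration by the dual-wavelength ratiometric method, with methanol included. Mean of three independent experiments ±SD.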

PqsR = settings: read-out: PqsR IC50; ref Ilangovan et al., 2013; cited from earlier work
Staphylococcal cells = test: Dissipation of transmembrane potential; type: cell-based, Staphylococcus aureus; settings: 10 μM test compound
Procedure, shortened: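 Staphylococcal cells suspended in 50 mM potassium phosphate buffer, pH 7, with 5 μM DiSC3(5). Fluorescence (ex 650, em 680 nm) monitored over 200 s. Test compound (10 μM) added once signal stabilised. Valinomycin (5 μM) then added for complete depolarisation. Novobiocin and chloramphenicol (10 μg/ml) served as negative controls. Three independent repeats, representative traces.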

[2] = test system: defibrinated rabbit red blood cells; test: Haemolytic activity; type: cell-based
Procedure, shortened: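 Defibrinated rabbit blood incubated in PBS for 60 min with test compound or Triton X-100 (positive control). Samples pelleted and supernatant A543 measured. Percent haemolysis calculated relative to the Triton X-100 control.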

[3] = test system: S. aureus strain USA300 JE2; test: Membrane permeabilization; type: cell-based, Staphylococcus aureus; settings: 10 μM, relative to nisin 0.6 μM
Procedure, shortened: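 USA300 JE2 grown overnight in CYGP, washed in 100 mM phosphate buffer pH 7, resuspended to OD600 0.1 and exposed to test compound for 1 h at 37°C. Nisin (0.6 μM) used as positive control. Cell-free supernatant ATP measured by luminescence kit. For PI uptake, cells held in phosphate buffer pH 7 with PI (10 μg/ml), 10 min dark at RT, washed, then read (ex 575/em 630 nm). Mean of three experiments ±SD.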

S. aureus membranes [4] = settings: read-out: Kd (membrane-active agent); ref Murray et al., 2014; cited from earlier work
Chrome azurol S = type: physicochemical; settings: 50 μM, PBS pH 7.4
Procedure, shortened: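 PBS (pH 7.4) with test compound (50 μM), or without it as reference, mixed with an equal volume of CAS assay solution. A630 read after 15 min at room temperature. Siderophore units = […].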

[5] = test system: P. aeruginosa PAO1 in mixed biofilm with S. aureus SH1000; test: Mixed-species biofilm, P. aeruginosa component; type: cell-based, Pseudomonas aeruginosa; settings: tobramycin alone (100 μg/mL, 4 h)
Procedure, shortened: (§1)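 GFP-tagged S. aureus SH1000 and mCherry-tagged P. aeruginosa PAO1 grown 16 h in RPMI-1640, diluted 1:100, regrown to OD600 ~0.5, then diluted to OD600 0.1 and 0.01 respectively. S. aureus seeded on glass coverslips for 1 h static, then P. aeruginosa added (10:1). Test compound (100 μM) or DMSO added; 48 h at 37°C. Where required, tobramycin (100 μg/mL) added for a further 4 h. Confocal imaging, biomass quantified per species; 3 experiments ±SD.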

[6] = test system: S. aureus SH1000 in mixed biofilm with P. aeruginosa PAO1; test: Mixed-species biofilm, S. aureus component; type: cell-based, Staphylococcus aureus; settings: tobramycin alone (100 μg/mL, 4 h)
Procedure, shortened: as §1

[7] = S. aureus RN6390B, broth microdilution

CCCCCCCc1nc2ccccc2c(=O)[nH]1 [Compound 1]
MIC (S. aureus strain RN6390B; [7]): >100 µM

CCCCCCCCCc1nc2ccccc2c(=O)[nH]1 [Compound 2]
change in membrane dipole potential (S. aureus membranes [1]): little impact | MIC (S. aureus strain RN6390B; [7]): >100 µM

CCCCCCCCCc1nc2cc(Cl)ccc2c(=O)[nH]1 [Compound 4, 7-Chloro-2-n-nonylquinazolin-4(3H)-one]
MIC (S. aureus strain RN6390B; Staphylococcus aureus, RN6390B): > 100 µM

CCCCCCCC1Nc2ccccc2S(=O)(=O)N1 (stereo not shown) [Compound 5, 3-n-Heptyl-3,4-dihydro-2H-benzo[e][1,2,4]thiadiazine 1,1-dioxide]
S. aureus growth-inhibitory activity (S. aureus strain RN6390B): inactive | MIC (S. aureus strain RN6390B; Staphylococcus aureus, RN6390B): > 100 µM

CCCCCCCCCC1Nc2ccccc2S(=O)(=O)N1 (stereo not shown) [Compound 6, 3-n-Nonyl-3,4-dihydro-2H-benzo[e][1,2,4]thiadiazine 1,1-dioxide]
S. aureus growth-inhibitory activity (S. aureus strain RN6390B): inactive | MIC (S. aureus strain RN6390B; Staphylococcus aureus, RN6390B): > 100 µM

CCCCCc1nc2ccccc2c(=O)n1N [Compound 7]
MIC (S. aureus strain RN6390B; [7]): >100 µM

CCCCCCCc1nc2ccccc2c(=O)n1N [Compound 8]
MIC (S. aureus strain RN6390B; [7]): >100 µM

Cc1nc2ccccc2c(=O)n1N [Compound 17, 3-Amino-2-methylquinazolin-4(3H)-one]
MIC (S. aureus strain RN6390B; Staphylococcus aureus, RN6390B): > 100 µM

CCCCCCCCCc1nc2cc(F)ccc2c(=O)n1N [Compound 18]
MIC (S. aureus strain RN6390B; [7]): >100 µM

CCCCCCCCCc1nc2cc(Cl)ccc2c(=O)n1N [Compound 19]
IC50 (PqsR): 5 µM | change in membrane dipole potential (S. aureus membranes [1]): increased | MIC (S. aureus strain RN6390B; [7]): >100 µM | DiSC3(5) fluorescence / transmembrane potential (Staphylococcal cells): does not increase fluorescence | hemolytic activity [2]: not hemolytic

CCCCCCCCCc1nc2cc(F)c(F)cc2c(=O)n1N [Compound 22]
MIC (S. aureus strain RN6390B; [7]): >100 µM

CCCCCCCCCc1nc2cc(Cl)ccc2c(=O)n1CCCCN [Compound 35, 3-(4-Aminobutyl)-7-chloro-2-n-nonylquinazolin-4(3H)-one]
cellular ATP loss and PI uptake [3]: significant cellular ATP loss alongside the reciprocal uptake of PI | change in membrane dipole potential (S. aureus membranes [1]): greatest changes in dipole potential | Kd (S. aureus membranes [1]; read-out: Kd (membrane binding), binding curves, di-8-ANEPPS): 5.2 ± 0.3 µM | MIC (S. aureus strain RN6390B; Staphylococcus aureus, RN6390B): 12.5 µM (≈ 4.72 µg/mL) | DiSC3(5) fluorescence / transmembrane potential (Staphylococcal cells): increase in fluorescence

CCCCCCCCCc1nc2cc(F)ccc2c(=O)n1OC [Compound 39]
MIC (S. aureus strain RN6390B; [7]): >100 µM

CCCCCCCCCc1nc2cc(Cl)ccc2c(=O)n1CCO [Compound 45, 7-Chloro-3-(2-hydroxyethyl)-2-n-nonylquinazolin-4(3H)-one]
MIC (S. aureus strain RN6390B; [7]): >100 µM | MIC (S. aureus strain RN6390B; Staphylococcus aureus, RN6390B): > 100 µM

CCCCCCCCCc1[nH]c2ccccc2c(=O)c1O [Compound C9-PQS, reference compound]
change in membrane dipole potential (S. aureus membranes [1]): little impact

CCCCCCCCCCCCCC(=O)C1=C(O)COC1=O [Compound C14-TOA, 3-tetradecanoyltetronic acid]
Kd (S. aureus membranes [4]): 4 µM

CCCCCCCc1[nH]c2ccccc2c(=O)c1O [PQS, 2-Heptyl-3-hydroxy-4(1H)-quinolone]
iron-chelating properties (Chrome azurol S): sequestered iron

NC[C@H]1O[C@H](O[C@H]2[C@H](O)[C@@H](O[C@H]3O[C@H](CO)[C@@H](O)[C@H](N)[C@H]3O)[C@H](N)C[C@@H]2N)[C@H](N)C[C@@H]1O [tobramycin]
reduction of P. aeruginosa biomass [5]: ~60% | S. aureus biomass [6]: clearly protected
